Measured values from ChEMBL document CHEMBL1143284, “Synthesis of riccardin C and its seven analogues. Part 1: The role of their phenolic hydroxy groups as LXRalpha agonists” (Bioorg Med Chem Lett, 2009).
Calls of active or inactive are those of the source. The rule behind the calls is not given here.

What was measured:
[1] = molecular target: T1, Oxysterols receptor LXR-beta (Homo sapiens) (UniProt P55055); assay: Agonist activity at full length LXRbeta expressed in african green monkey COS1 cells co-transfected with RXRalpha assessed as increase in LXR-response element driven luciferase reporter gene transactivation at 10 to 30 uM after 24 hrs; settings: COS-1
T1 sequence (whole entry): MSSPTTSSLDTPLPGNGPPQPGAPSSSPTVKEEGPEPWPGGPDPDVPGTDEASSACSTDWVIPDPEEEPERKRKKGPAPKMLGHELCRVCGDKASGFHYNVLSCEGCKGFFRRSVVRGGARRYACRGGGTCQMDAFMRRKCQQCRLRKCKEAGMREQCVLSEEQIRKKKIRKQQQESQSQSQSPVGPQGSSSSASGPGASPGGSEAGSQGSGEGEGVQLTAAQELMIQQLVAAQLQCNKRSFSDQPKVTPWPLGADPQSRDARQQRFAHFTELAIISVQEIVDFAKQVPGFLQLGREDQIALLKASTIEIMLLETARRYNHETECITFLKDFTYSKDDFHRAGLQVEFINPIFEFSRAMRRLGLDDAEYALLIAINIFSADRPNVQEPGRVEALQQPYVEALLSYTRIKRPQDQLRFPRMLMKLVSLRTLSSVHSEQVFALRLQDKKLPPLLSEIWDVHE

[2] = molecular target: T2, Oxysterols receptor LXR-alpha (Homo sapiens) (UniProt Q13133); assay: Agonist activity at full length LXRalpha expressed in african green monkey COS1 cells co-transfected with RXRalpha assessed as increase in LXR-response element driven luciferase reporter gene transactivation at 10 to 30 uM after 24 hrs; settings: COS-1
T2 sequence (whole entry): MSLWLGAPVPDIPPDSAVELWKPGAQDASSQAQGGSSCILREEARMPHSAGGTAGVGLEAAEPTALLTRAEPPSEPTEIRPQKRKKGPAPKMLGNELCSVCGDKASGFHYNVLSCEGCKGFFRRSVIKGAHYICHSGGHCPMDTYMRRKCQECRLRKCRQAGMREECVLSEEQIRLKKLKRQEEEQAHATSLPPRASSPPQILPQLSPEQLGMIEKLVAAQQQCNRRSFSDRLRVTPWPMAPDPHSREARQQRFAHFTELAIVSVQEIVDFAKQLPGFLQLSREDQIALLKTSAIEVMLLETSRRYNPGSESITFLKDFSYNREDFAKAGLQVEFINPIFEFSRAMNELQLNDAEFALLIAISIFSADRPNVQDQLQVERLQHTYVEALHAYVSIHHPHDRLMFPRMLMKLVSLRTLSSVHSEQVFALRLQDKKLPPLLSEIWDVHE

[3] = molecular target: T1, Oxysterols receptor LXR-beta (Homo sapiens); assay: Activation of full length LXRbeta expressed in african green monkey COS7 cells co-transfected with RXRalpha assessed as increase in LXR-response element driven luciferase reporter gene transactivation after 24 hrs; format: cell-based; settings: COS-7
How it was run: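 Transient LXR/RXRα luciferase reporter assay in COS cells with β-galactosidase as internal control. Cells treated 24 h with test compounds at 10 or 30 μM, or TO901317 at 100 nM, in the presence of compactin to deplete endogenous LXR ligands. Luciferase activity in cell extracts normalized to β-galactosidase and expressed as fold induction over vehicle-treated cells.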

Row | Activity [1] | Activity [2] | Activity [3] | Compound
1 | inactive | inactive | – | COc1ccc2cc1Oc1ccc(cc1)CCc1cc(O)ccc1-c1ccc(cc1OC)CC2
2 | inactive | inactive | – | COc1cc2ccc1-c1ccc(O)cc1CCc1ccc(cc1)Oc1cc(ccc1O)CC2
3 | inactive | inactive | – | COc1ccc2cc1Oc1ccc(cc1)CCc1cc(O)ccc1-c1ccc(cc1O)CC2
4 | inactive | inactive | – | COc1ccc2c(c1)CCc1ccc(cc1)Oc1cc(ccc1OC)CCc1ccc-2c(OC)c1

Further lines, the molecule ahead of its results:

Row | Compound | Activity [1] | Activity [2] | Activity [3]
5 | COc1ccc2c(c1)CCc1ccc(cc1)Oc1cc(ccc1OC)CCc1ccc-2c(O)c1 | inactive | inactive | –
6 | COc1ccc2c(c1)CCc1ccc(cc1)Oc1cc(ccc1O)CCc1ccc-2c(O)c1 | inactive | inactive | –
7 | Oc1ccc2c(c1)CCc1ccc(cc1)Oc1cc(ccc1O)CCc1ccc-2c(O)c1 | – | – | inactive
8 | COc1ccc2c(c1)CCc1ccc(cc1)Oc1cc(ccc1O)CCc1ccc-2c(OC)c1 | inactive | inactive | –
